Laboratory results taken from the EternaBench riboswitch data.

Test system: MS2 coat protein
Assay: apparent Kd, MS2 coat protein; higher = weaker binding; RNA-MaP array; tryptophan 2.4 mM where present
In short: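 Designs were transcribed by stalled E. coli RNA polymerase on Illumina sequencing-chip clusters. They were titrated with SNAP-549-labelled MS2 coat protein from 0.7 or 1.5 nM, doubling to 3 µM, in 100 mM Tris-HCl pH 7.5, 80 mM KCl, 4 mM MgCl2, BSA, DTT, yeast tRNA and Tween-20, without and then with constant ligand. The apparent Kd is the median of filtered per-cluster fits after normalisation of green signal to red-channel RNA signal and control-cluster median Fmax.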

[1] = designed as: ON switch for tryptophan, no ligand
[2] = ligand present: tryptophan, designed as: ON switch for tryptophan
[3] = designed as: OFF switch for tryptophan, no ligand
[4] = ligand present: tryptophan, designed as: OFF switch for tryptophan

Sequence	apparent Kd [1] [nM]	apparent Kd [2] [nM]	apparent Kd [3] [nM]	apparent Kd [4] [nM]
UUAUAUACUACGGCCGCCACUGAACAUGAGGAUCACCCAUGUAAUGUUCAGAUUUUUUUUUUUUACAGGACCGGGUAGAAUUAAA	159	133		
GACGCAUGAGUUGUAAAAGCUCAUGGGUCGCGAGGACCGGUACGGCCGCCACUCGGCUGUACAUGAGGAUCACCCAUGUCAGGGU	275	580		
UGCAUUAUACAUGGAUCACCCAUGUAGACACGAGGACCGGUACGGCCGCCACUCGGAAGAGGAAACAUGAGGAUCACCCAUGUGA	78.5	78.2		
UAAUCCGGUCCUCGAUAAUCCUCAUGUAAACGAGGACCGGUACGGCCGCCACUCGAUAACAUGAGGAUCACCCAUGUAAUAAUAA			89.5	46.5
UGGGUCGGAUGAGUAAAUUGUCGGACUCAUCGAGGACCGGUACGGCCGCCACUCGGUUGUACAUGAGGAUCACCCAUGUCAGGGU	364	223		
AUACAUGAGGAUCACCCAUGUGAUGGCCGGCGAGGACCGGUACGGCCGCCACUCGUGAUCCGUCCUGAAAGCAAAGCUCCCAGCA	55.2	122		
AGCACAUGAGGAUCACCCAUGUGUCGGUACCGAGGACCGGUACGGCCGCCACUCGCAGGACAUGAGGAUCACCCAUGUGCCGCCG	25.1	25.4		
UCGGGCAUAGCGGCCGCCACUGUUUGGCGUGCGGAUGACGGAACAUGAGGAUCACCCAUGUUGUUUAGGACCGGGCUUGCGUCGU			13.2	15.2
UAACAUGAGGAUCACCCAUGUAUACUAAGUCGAGGACCGGUACGGCCGCCACUCGAAAUUGAAGAAUUGGCGGUAAAUGUAAGUA			12.2	12.5
UACAUGAGGAUCACCCAUGUCCCAUGUGAACGAGGACCGGUACGGCCGCCACUCGACCGAGGCGGCACAUGAGGAUCACCCGCAU	736	1580		
UAAACUACACAUGAGGAUCACCCAUGUGGCCGAGGACCGGUACGGCCGCCACUCGUGUGUUAAUAAAAGAACUGCAAGGUUCUGU	350	84		
CGAGUAAGUUCAAUCGAAUAACGGUUUUCGCGAGGACCGGUACGGCCGCCACUCGUGUGAUAUCACACAUGAGGAUCACCCAUGU	77.6	47.4		
AGAUUCGACACGGCCGCCACUCGUGACGGAUUUCCGAGUGUCGAACAUGAGGAUCACCCAUGUCCGAGGACCGGGUGUUGAGUCU			34.1	522
ACGCCCGCCUCACAUGAGGAUCACCCAUGUCGAGGACCGGUACGGCCGCCACUCGUCGUCGGUAAUACGGGCGUUGAAUAAUAUA			11.5	49.7
GGGUCAGGCGCGGCCGCCACUGCGGUGAUGUGACAUGAGGAUCACCCAUGUUGUCAUGUGGCACAUAGGACCGGGCGCCUGGCCC			29.2	31.6
AAGACAUGAGGAUCACCCAUGUCGUGUGAACGAGGACCGGUACGGCCGCCACUCGUUUGAAAAUAAACGAAUGCGGCCUGGGAAA			11	14.2
AGCGCGGUGAUGGUAGCCGGACGCUAGGUACGAGGACCGGUACGGCCGCCACUCGGAGUCCUACGACAUGAGGAUCACCCAUGUA	99.3	46.8		
AGAUUCGACACGGCCGCCACUUUCAGUGGCUGGUGUCAUGGUGCACAUGAGGAUCACCCAUGUGGAAGGACCGGGUGUUGAGUCU			12.2	58.4
UUCACAUGGUAUGAAUAUACAUACAAGAAACGAGGACCGGUACGGCCGCCACUCGUGCCGGAAACAUGAGGAUCACCCAUGUGUU			37	45.4
GAGUAGAGGACGGCCGCCACUAAACAUGAGGAUCACCCAUGUCGUGAUCCGUUACCUAGAGUAGAUAGGACCGGGUCAUAUAGUC			26.4	21.3
UAUUAUCAGUCGGCCGCCACUGACACAUGAGGAUCACCCAUGUAAUUUGGGUUAUAUAUAAAUUACAGGACCGGGACAAAGGCUA			358	295
GCAUCCUAGUCGGCCGCCACUGCAACAUGAGGAUCACCCAUGUCUGCAUCUUCAUGAUGCAGUAGCAGGACCGGGACUAGGAUGC	185	20.2		
CGUAUUGGAAACAGUACGAGUGAUCCGGUCCGAGGACCGGUACGGCCGCCACUCGAAAUAAAUAAACAUGAGGAUCACCCAUGUA			18.6	28.4
GAGCGCGUGGACUGGCGUGCUCCGCUCCGUCGAGGACCGGUACGGCCGCCACUCGACAUGAGGAUCACCCAUGUGUGCGCUCGCG			51.5	96.3
GGUUACUCUACGGCCGCCACUGAUUAUUUAUAGUCCUGUACAUAAACAUGAGGAUCACCCAUGUACAGGACCGGGUAGUGUAACC	34.9	35.6		
AGAUUCGACACGGCCGCCACUUGGAGUGGCUGCUAGCAUGUUACACAUGAGGAUCACCCAUGUCUAAGGACCGGGUGUUGAGUCU			41.1	216
